The nature of data set [1]: Antiproliferative activity against rheumatoid arthritis patient-derived HFLS after 72 hrs by MTT assay. It is filed as functional, Homo sapiens. An outline of the steps: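 RA synovial fibroblasts (DMEM, 10% FBS, passage 3) were seeded at 2 × 10^4 cells/well. Compound was given at graded concentrations against an untreated control for 72 h at 37 °C, 5% CO2. MTT was then added for 4 h and absorbance read at 450 nm. IC50 came from non-linear regression of 6-point dose-response curves.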
For orientation: Formazan colour is commonly taken as a measure of viable cells.

In data set [2] the target is Mast/stem cell growth factor receptor Kit (Homo sapiens, UniProt P10721). Briefly: Inhibition of c-kit (unknown origin) using FAM-labeled peptide as substrate preincubated for 10 mins followed by substrate addition measured after 25 mins. An outline of the steps: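 Enzyme was preincubated with compound for 10 min at room temperature, then FAM-labeled peptide with ATP was added for 25 min at 28 °C. After an EDTA stop, the plate was read on a Caliper. IC50 came from non-linear curve fit.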

The target of data set [3] is Platelet-derived growth factor receptor alpha (Homo sapiens, UniProt P16234). Briefly: Inhibition of PDGFRalpha (unknown origin) using FAM-labeled peptide as substrate preincubated for 10 mins followed by substrate addition measured after 25 mins.
A short description of data set [4]: Solubility of the compound in water after 24 hrs by HPLC method. It is filed as physicochemical.
Data set [5] deals with BMMC. The experiment in a line: Antiproliferative activity against BALB/c mouse BMMC after 48 hrs by MTT assay.
For data set [6], the species on record is Homo sapiens. Briefly: Antiinflammatory activity against rheumatoid arthritis patient-derived HFLS assessed as reduction in IL-6 levels incubated for 30 mins measured after 72 hrs by ELISA. It is filed as functional. Put shortly:
(§1)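 RA patient synovial fibroblasts were kept in high-glucose DMEM with 10% FBS at 37 °C under 5% CO2 and used after 3 passages. Cells were seeded at 2 × 10^4 cells/well in 6-well plates and given compound or vehicle for 30 min. IL-6 and MMP-3 in the supernatant were read by ELISA after 72 h.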
In general terms: ELISA stands for enzyme-linked immunosorbent assay.

For data set [7], the species on record is Homo sapiens. Briefly: Antiinflammatory activity against rheumatoid arthritis patient-derived HFLS assessed as reduction in MMP-3 levels incubated for 30 mins measured after 72 hrs by ELISA. In kind it is functional. Put shortly:
as §1

The subject of data set [8] is BMMC. The experiment in a line: Antiinflammatory activity against BALB/c mouse BMMC assessed as reduction in TNFalpha levels incubated for 30 mins measured after 48 hrs by ELISA. In kind it is functional, cell-based. Put shortly:
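BALB/c mouse bone-marrow mast cells were grown in RPMI 1640 with 1% non-essential amino acids and 10% FBS at 37 °C under 5% CO2. Cells were seeded at 2 × 10^4 cells/well in 6-well plates and given compound or vehicle for 30 min. Supernatant TNF-α was read by ELISA after 48 h.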

The term IC50 denotes the concentration that inhibits the measured activity by half. The solubility is how much of the substance goes into solution per volume.

≈ marks a conversion by molar mass, not a printed value. Some results are limits rather than exact numbers.

Chain of Platelet-derived growth factor receptor alpha (P16234 whole entry): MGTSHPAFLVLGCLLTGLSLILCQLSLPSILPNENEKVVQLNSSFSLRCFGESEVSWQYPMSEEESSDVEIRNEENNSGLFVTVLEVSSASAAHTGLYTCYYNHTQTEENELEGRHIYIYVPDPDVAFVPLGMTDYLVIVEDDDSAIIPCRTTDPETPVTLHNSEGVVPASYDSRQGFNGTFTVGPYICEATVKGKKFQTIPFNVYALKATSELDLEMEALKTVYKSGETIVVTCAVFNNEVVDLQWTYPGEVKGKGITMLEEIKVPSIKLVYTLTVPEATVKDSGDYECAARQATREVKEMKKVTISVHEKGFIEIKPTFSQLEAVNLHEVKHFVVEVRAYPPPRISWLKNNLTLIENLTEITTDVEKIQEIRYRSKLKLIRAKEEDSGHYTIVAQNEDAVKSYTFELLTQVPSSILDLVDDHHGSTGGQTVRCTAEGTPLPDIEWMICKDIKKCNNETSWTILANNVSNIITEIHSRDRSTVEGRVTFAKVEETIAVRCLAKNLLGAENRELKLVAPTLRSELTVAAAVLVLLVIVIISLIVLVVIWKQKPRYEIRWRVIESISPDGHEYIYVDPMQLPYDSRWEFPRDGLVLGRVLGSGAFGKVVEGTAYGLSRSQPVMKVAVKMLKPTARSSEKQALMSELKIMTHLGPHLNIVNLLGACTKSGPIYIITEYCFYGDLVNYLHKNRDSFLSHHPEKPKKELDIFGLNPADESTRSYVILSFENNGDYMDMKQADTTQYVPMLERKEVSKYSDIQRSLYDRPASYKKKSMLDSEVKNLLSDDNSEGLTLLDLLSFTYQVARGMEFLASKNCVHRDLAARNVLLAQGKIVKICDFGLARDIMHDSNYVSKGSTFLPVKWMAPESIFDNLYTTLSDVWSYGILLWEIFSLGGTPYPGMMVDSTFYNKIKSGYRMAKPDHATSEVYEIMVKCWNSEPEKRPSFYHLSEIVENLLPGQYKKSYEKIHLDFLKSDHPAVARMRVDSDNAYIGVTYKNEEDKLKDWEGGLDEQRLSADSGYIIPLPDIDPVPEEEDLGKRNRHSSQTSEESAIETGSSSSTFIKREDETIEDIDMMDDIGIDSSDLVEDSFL
Chain of Mast/stem cell growth factor receptor Kit (P10721 whole entry): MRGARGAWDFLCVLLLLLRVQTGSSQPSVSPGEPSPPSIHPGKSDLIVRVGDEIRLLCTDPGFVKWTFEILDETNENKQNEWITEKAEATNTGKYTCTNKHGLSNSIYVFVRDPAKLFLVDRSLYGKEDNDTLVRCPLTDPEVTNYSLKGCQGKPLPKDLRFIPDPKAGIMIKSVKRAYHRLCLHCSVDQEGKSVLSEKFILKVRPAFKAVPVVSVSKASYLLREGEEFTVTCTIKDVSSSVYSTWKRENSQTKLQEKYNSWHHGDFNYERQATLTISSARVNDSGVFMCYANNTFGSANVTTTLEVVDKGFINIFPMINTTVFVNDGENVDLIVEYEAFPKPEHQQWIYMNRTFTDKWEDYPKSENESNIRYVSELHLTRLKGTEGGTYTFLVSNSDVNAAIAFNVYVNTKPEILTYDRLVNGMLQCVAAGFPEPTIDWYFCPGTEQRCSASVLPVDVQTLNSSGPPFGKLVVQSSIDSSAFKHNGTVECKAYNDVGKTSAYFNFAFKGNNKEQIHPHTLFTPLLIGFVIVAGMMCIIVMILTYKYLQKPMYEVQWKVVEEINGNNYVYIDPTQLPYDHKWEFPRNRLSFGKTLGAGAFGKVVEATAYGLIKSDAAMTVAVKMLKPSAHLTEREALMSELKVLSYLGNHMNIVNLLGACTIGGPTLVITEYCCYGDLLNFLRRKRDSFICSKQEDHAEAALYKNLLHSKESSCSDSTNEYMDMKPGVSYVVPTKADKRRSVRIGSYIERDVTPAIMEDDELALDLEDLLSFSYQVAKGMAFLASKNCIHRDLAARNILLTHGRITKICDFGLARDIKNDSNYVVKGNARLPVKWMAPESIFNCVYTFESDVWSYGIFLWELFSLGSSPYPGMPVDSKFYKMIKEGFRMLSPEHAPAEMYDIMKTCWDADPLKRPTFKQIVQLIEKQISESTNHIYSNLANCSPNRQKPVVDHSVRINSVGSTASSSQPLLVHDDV

For `Cc1ccc(Nc2nc(N3CCC(NC(=O)c4ccc(C(=O)O)cn4)C3)nc3c2COC3)cc1C` (centres undefined), the IC50 is 11.2 µM in data set [1], > 50 µM in data set [2] and > 50 µM in data set [3].
Turning to `O=C(O)c1ccc(C(=O)NC2CCN(c3nc4c(c(Nc5ccc6c(c5)OCCO6)n3)COC4)C2)nc1` (centres undefined), the half-inhibitory concentration (IC50) is 49.2 µM in data set [2] and > 50 µM in data set [3].
Turning to `CCOCCCNc1nc(N2CCC(NC(=O)c3ccc(C(=O)O)cn3)C2)nc2c1COC2` (centres undefined), the IC50 in data set [2] and in data set [3] was > 50 µM each time.
For the compound `O=C(O)c1ccc(C(=O)NC2CCN(c3nc4c(c(NC5CCCCC5)n3)COC4)C2)nc1` (centres undefined), the IC50 in data set [1] was 5.4 µM; in data set [2], > 50 µM; in data set [3], > 50 µM.
In turn, `COc1ccc(Nc2nc(N3CCC(NC(=O)c4ccc(C(=O)O)cc4)C3)nc3c2CCC3)cc1OC` (centres undefined) gave a solubility at 24 h in data set [4] of 86 µg/mL (≈ 171 µM).
On to `COc1ccc(Nc2nc(N3CCC(NC(=O)c4ccc(C(=O)O)cn4)C3)nc3c2COC3)cc1` (centres undefined), for which the IC50 in data set [2] and in data set [3] was > 50 µM in each case.
Take `COc1ccc(Nc2nc(N3CCC(NC(=O)c4ccc(C(=O)O)cn4)C3)nc3c2COC3)cc1OC` (centres undefined): the IC50 in data set [2] is > 50 µM.
Consider `Cc1ccc(NC(=O)c2ccc(CN3CCN(C)CC3)cc2)cc1Nc1nc(-c2cccnc2)cs1` [MASITINIB], for which the IC50 in data set [5] was 0.1 µM.
As to `Cc1ccc(Nc2nc(N3CCC(NC(=O)c4ccc(C(=O)O)cn4)C3)nc3c2COC3)cc1` (centres undefined), the IC50 in data set [2] and in data set [3] was > 50 µM throughout.
As for `CCCCCNc1nc(N2CCC(NC(=O)c3ccc(C(=O)O)cn3)C2)nc2c1COC2` (centres undefined), the IC50 in data set [2] and in data set [3] was > 50 µM each time.
On to `CCCCCCNc1nc(N2CCC(NC(=O)c3ccc(C(=O)O)cn3)C2)nc2c1COC2` (centres undefined), for which the Activity result in data set [6] and in data set [7] was “Dose-dependent effect” in each case. For the same compound, the IC50 in data set [1] was 4 µM; in data set [2] it was > 50 µM; in data set [3], > 50 µM.
With `CCCCCCCNc1nc(N2CCC(NC(=O)c3ccc(C(=O)O)cn3)C2)nc2c1COC2` (centres undefined), in data set [8], the Activity result was “Dose-dependent effect”. For the same compound, the IC50 was 8.1 µM in data set [1], 13 µM in data set [5], 25.8 µM in data set [2] and > 50 µM in data set [3].
For `COc1cc(Nc2nc(N3CCC(NC(=O)c4ccc(C(=O)O)cn4)C3)nc3c2COC3)cc(OC)c1` (centres undefined), the Activity result in data set [6], in data set [8] and in data set [7] was “Dose-dependent effect” each time. Besides, the figures for the IC50 in data set [1], in data set [5] and in data set [2] were 3.2 µM, 2 µM and 18.6 µM, respectively. In data set [4], this compound came in with a solubility at 24 h of 167 µg/mL (≈ 330 µM).
As for `CCc1ccc(Nc2nc(N3CCC(NC(=O)c4ccc(C(=O)O)cn4)C3)nc3c2COC3)cc1` (centres undefined), the IC50 in data set [1] was 9.4 µM; in data set [2], > 50 µM; in data set [3] it was > 50 µM.
Turning to `COc1cc(Nc2nc(N3CCC(NC(=O)c4ccc(C(=O)O)cn4)C3)nc3c2COC3)cc(OC)c1OC` (centres undefined), the IC50 was 31 µM in data set [1], 21.1 µM in data set [5] and 31.3 µM in data set [2].
In the case of `COCCCNc1nc(N2CCC(NC(=O)c3ccc(C(=O)O)cn3)C2)nc2c1COC2` (centres undefined), the IC50 in data set [2] and in data set [3] was > 50 µM in each case.

Values taken from ChEMBL document CHEMBL4229503, “Discovery of novel Syk/PDGFR-α/c-Kit inhibitors as multi-targeting drugs to treat rheumatoid arthritis” (Bioorg Med Chem, 2018).
